Measurements from ChEMBL document CHEMBL1147086, “Composite synthetic lethal identification of membrane traffic inhibitors” (Proc Natl Acad Sci U S A, 2007).
The source made the active and inactive calls. The rule behind the calls is not given here.

How the values were obtained:
Saccharomyces cerevisiae [1] = test: Effect on localization of chitin synthase Chs3p in CHS6 deficient yeast MDY335 assessed as induction of chitin bud scars at 25 uM by fluorescence microscopy; type: functional, organism-based
How it was run: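 chs6Δ cells (pdr5Δ snq2Δ background) grown overnight at 30°C in YPD with 25 μM compound or DMSO; cells mixed 1:1 with 2.5 mM calcofluor white in YPD for 10 min, washed twice, chitin rings scored by fluorescence microscopy.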

Saccharomyces cerevisiae [2] = test: Growth inhibition of AP1 deficient yeast MDY334 cells upto 300 uM; type: functional, organism-based
How it was run: (§1)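 Overnight cultures (pdr5Δ snq2Δ background) diluted to OD600 0.0003 in YPD, given serially diluted compound in 30-μl cultures, grown 18–24 h at 30°C humidified; OD490 read after vortexing; growth expressed as fold inhibition relative to the same strain with DMSO.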

Saccharomyces cerevisiae [3] = test: Growth inhibition of yeast MDY330 carrying temperature sensitive allele of clathrin heavy chain gene assessed as cell growth at 25 uM relative to wild-type; type: functional; parameters: scale not given: the % may be the effect or the level left
Saccharomyces cerevisiae [4] = test: Growth inhibition of apl2/4 deficient yeast MDY334 cells assessed as cell growth at 25 uM relative to wild-type; type: functional; parameters: scale not given: the % may be the effect or the level left
Saccharomyces cerevisiae [5] = test: Growth inhibition of wild type yeast MDY326 cells upto 300 uM; type: functional, organism-based; how it was run: as §1
Saccharomyces cerevisiae [6] = test: Inhibition of maturation of alpha-factor2 in gga2delta containing yeast MDY380 at 25 uM; type: functional, organism-based
How it was run: (§2)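 Cells treated overnight with 25 μM compound or DMSO in YPD to OD600 0.2, washed in SCMG with 50 μM compound, labeled 10 min with [35S]methionine, chased 30 min; α-factor immunoprecipitated from medium, SDS/PAGE and autoradiography.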

Saccharomyces cerevisiae [7] = test: Inhibition of maturation of alpha-factor2 in wild type yeast MDY326 at 25 uM; type: functional, organism-based; how it was run: as §2
Saccharomyces cerevisiae [8] = test: Growth inhibition of wild type yeast MDY326 assessed as cell growth at 25 uM; type: functional; parameters: scale not given: the % may be the effect or the level left; how it was run: as §1
Saccharomyces cerevisiae [9] = test: Growth inhibition of gga1/2 deficient yeast MDY327 cells assessed as cell growth at 25 uM relative to wild-type; type: functional; parameters: scale not given: the % may be the effect or the level left
Saccharomyces cerevisiae [10] = test: Toxicity against wild type yeast MDY326 assessed as 2 fold reduction of cell growth at 150 uM; type: organism-based; details: in vivo
How it was run: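 Wild-type strain MDY326 (pdr5Δ snq2Δ) diluted to OD600 0.0003 in YPD, compound serially diluted into 30 μl cultures, grown 18–24 h at 30°C humidified; OD490 read after vortexing, normalized to untreated/DMSO wells; value is the concentration producing 2-fold growth inhibition.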

Saccharomyces cerevisiae [11] = test: Toxicity against wild type yeast MDY326 assessed as 2 fold reduction of cell growth; type: organism-based; details: in vivo
How it was run: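 Wild-type cells (pdr5Δ snq2Δ) grown 18–24 h at 30°C in YPD with serially diluted compound; OD490 read; value is concentration giving 2-fold growth inhibition versus DMSO.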

Saccharomyces cerevisiae [12] = test: Growth inhibition of gga1/2delta containing yeast MDY327 carrying wild type SNQ2 and PDR5 gene; type: functional, organism-based
Saccharomyces cerevisiae [13] = test: Prevention of maturation of carboxyl peptidase S in gga1/2 deficient yeast MDY327 assessed as delay in maturation at 25 uM by pulse-chase immunoprecipitation; type: functional, organism-based
How it was run: (§3)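 Cells grown overnight in YPD with 25 μM compound or DMSO, labeled 10 min with [35S]methionine, chase started by adding yeast extract/cysteine/methionine; CPS immunoprecipitated at chase points; precursor versus mature forms compared by SDS/PAGE and autoradiography.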

Saccharomyces cerevisiae [14] = test: Effect on maturation of alkaline phosphatase in wild type yeast SEY6210 at 25 uM by pulse-chase immunoprecipitation; type: functional, organism-based
How it was run: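 SEY6210 grown overnight with 25 μM compound or DMSO, pulse-labeled 5 min with [35S]methionine, chase started by adding yeast extract/cysteine/methionine; ALP immunoprecipitated from lysates at chase points; precursor and mature forms resolved by SDS/PAGE and autoradiography; apl6Δ strain run in parallel.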

Saccharomyces cerevisiae [15] = test: Growth inhibition of gga1/2delta containing yeast MDY327; type: functional, organism-based; how it was run: as §1
Saccharomyces cerevisiae [16] = test: Effect on maturation of carboxyl peptidase S in wild type yeast MDY326 assessed as delay in maturation at 25 uM by pulse-chase immunoprecipitation; type: functional; how it was run: as §3
Saccharomyces cerevisiae [17] = test: Degradation of Ste3p receptor in gga2delta containing yeast MDY380 by pulse-chase immunoprecipitation; type: functional, organism-based
How it was run: (§4)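 Cells grown at 30°C to OD600 0.2 in YPD with DMSO or compound, washed twice in SCMG containing 50 μM compound, pulse-labeled 10 min with [35S]methionine (50 μCi per OD600), chased in YPD; samples stopped with NaF/NaN3 (10 mM final) at set chase points; Ste3p immunoprecipitated from lysates, SDS/PAGE and autoradiography.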

Saccharomyces cerevisiae [18] = test: Degradation of Ste3p receptor in yeast MDY330 carrying temperature sensitive allele of clathrin heavy chain gene by pulse-chase immunoprecipitation; type: functional, organism-based; how it was run: as §4
Saccharomyces cerevisiae [19] = test: Degradation of Ste3p receptor in wild type yeast MDY326 cells by pulse-chase immunoprecipitation; type: functional, organism-based; how it was run: as §4
Saccharomyces cerevisiae [20] = test: Effect on maturation of alpha-factor2 in gga2delta containing yeast MDY380; type: functional, organism-based
How it was run: (§5)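 Yeast grown at 30°C to OD600 0.2 in YPD with compound (25 μM) or DMSO, washed twice in SCMG containing 50 μM compound, pulse-labeled 10 min with [35S]methionine (50 μCi per OD600), chased 30 min in YPD, stopped with NaF/NaN3 (10 mM final); secreted α-factor immunoprecipitated from medium, resolved by SDS/PAGE and autoradiography; DMSO-treated and wild-type (MDY326) cells as reference.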

Saccharomyces cerevisiae [21] = test: Effect on maturation of alpha-factor2 in yeast MDY330 carrying temperature sensitive allele of clathrin heavy chain gene; type: functional, organism-based; how it was run: as §5

SMILES	Activity (Saccharomyces cerevisiae [1])	Activity (Saccharomyces cerevisiae [3])	Activity (Saccharomyces cerevisiae [4])	Activity (Saccharomyces cerevisiae [8])	Activity (Saccharomyces cerevisiae [9])	Activity (Saccharomyces cerevisiae [11])	also measured
CC(=O)c1ccc(N2CCN(Cc3ccco3)CC2)cc1	Active	50%	70%	70%	50%	–	Activity (Saccharomyces cerevisiae [2]): inactive; Activity (Saccharomyces cerevisiae [5]): inactive; Activity (Saccharomyces cerevisiae [6]): Active; Activity (Saccharomyces cerevisiae [7]): inactive
c1ccc(CN2CCC(NCC(c3ccccc3)c3ccccc3)CC2)cc1	inactive	70%	70%	70%	<50%	–	–
CC(=O)c1ccc(N2CCN(CC3=CCCCC3)CC2)cc1	–	–	–	–	–	–	Activity (Saccharomyces cerevisiae [10]): Toxic
C/C=C(\C)CN1CCN(c2ccc(C(=O)OCC)cc2)CC1	–	–	–	–	–	Non-toxic	–
O=C1NC(=O)/C(=C\c2cccc(Cl)c2Cl)S1	inactive	70%	70%	70%	50%	–	–
C/C=C(\C)CN1CCN(c2ccc(C(C)=O)cc2)CC1	Active	50%	70%	70%	<50%	Non-toxic	Activity (Saccharomyces cerevisiae [12]): Active; Activity (Saccharomyces cerevisiae [2]): inactive; Activity (Saccharomyces cerevisiae [13]): Active; Activity (Saccharomyces cerevisiae [14]): inactive; EC50 (Saccharomyces cerevisiae [15]): 4 µM; Activity (Saccharomyces cerevisiae [5]): inactive; Activity (Saccharomyces cerevisiae [16]): <2; Activity (Saccharomyces cerevisiae [6]): Active; Activity (Saccharomyces cerevisiae [7]): inactive; Activity (Saccharomyces cerevisiae [17]): inactive; Activity (Saccharomyces cerevisiae [18]): inactive; Activity (Saccharomyces cerevisiae [19]): inactive
O=C(Nc1ccccc1)c1ccccc1/N=C/c1cc(Br)ccc1O	inactive	70%	50%	70%	50%	–	–
CC(=O)c1ccc(N2CCN(Cc3cccc(F)c3F)CC2)cc1	–	–	–	–	–	–	Activity (Saccharomyces cerevisiae [10]): Toxic
CC(C)Cc1ccc(C(C)C(=O)N/N=C/c2ccc(N(C)C)cc2)cc1 (stereo not given)	inactive	70%	70%	70%	<50%	–	–
CC(=O)c1ccc(N2CCN(Cc3ccc(Cl)cc3)CC2)cc1	–	–	–	–	–	Non-toxic	–
CC(=O)c1ccc(N2CCN(Cc3ccccc3F)CC2)cc1	–	–	–	–	–	–	Activity (Saccharomyces cerevisiae [10]): Toxic
COC(=O)Oc1c(Br)c(C)c2oc(=O)sc2c1Br	inactive	70%	70%	70%	<50%	–	–
COc1ccc(CN2CCN(Cc3cc(Br)ccc3O)CC2)cc1	–	–	–	–	–	–	Activity (Saccharomyces cerevisiae [20]): inactive; Activity (Saccharomyces cerevisiae [21]): inactive
C/C=C(\C)CN1CCN(c2ccc(C(=O)O)cc2)CC1	–	–	–	–	–	Non-toxic	–
CC(=O)c1ccc(N2CCN(Cc3ccccc3)CC2)cc1	–	–	–	–	–	Non-toxic	–
CC(=O)c1ccc(N2CCN(CC3CC3)CC2)cc1	–	–	–	–	–	Non-toxic	–

SMILES	Activity (Saccharomyces cerevisiae [1])	Activity (Saccharomyces cerevisiae [3])	Activity (Saccharomyces cerevisiae [4])	Activity (Saccharomyces cerevisiae [8])	Activity (Saccharomyces cerevisiae [9])	Activity (Saccharomyces cerevisiae [11])	also measured
CC(=O)c1ccc(N2CCN(Cc3cc(F)ccc3F)CC2)cc1	Active	50%	70%	70%	<50%	–	Activity (Saccharomyces cerevisiae [6]): Active; Activity (Saccharomyces cerevisiae [7]): inactive
Cc1cc(S)n(-c2ccccc2)n1	inactive	50%	50%	70%	<50%	–	–
Cl.N=c1n(Cc2ccccc2)c2ccccc2n1CC(O)COc1ccccc1 (stereo not given)	inactive	50%	50%	70%	<50%	–	–
COC(=O)c1ccccc1/N=C/c1c(O)c(Br)cc2oc3c(c12)CCCC3	inactive	<50%	50%	70%	<50%	–	–
CC(=O)c1ccc(N2CCN(Cc3cccs3)CC2)cc1	–	–	–	–	–	Non-toxic	–
O=C(N/N=C/c1c[nH]c2ccccc12)c1cc(-c2ccc(Cl)cc2)n[nH]1	inactive	70%	70%	70%	<50%	–	–
Cc1cc(O)c(C(C)C)cc1NS(=O)(=O)c1ccc(Cl)cc1	inactive	70%	70%	70%	50%	–	–
CC(=O)c1ccc(N2CCN(Cc3ccsc3)CC2)cc1	–	–	–	–	–	Non-toxic	–
O=C1/C(=C\c2ccc(-c3cccc(Cl)c3)o2)SC(=S)N1CCS(=O)(=O)O	–	–	–	–	–	–	Activity (Saccharomyces cerevisiae [20]): inactive; Activity (Saccharomyces cerevisiae [21]): inactive
O=C1/C(=C/c2ccc(O)cc2)SC(=S)N1C1CCCCC1	inactive	<50%	50%	70%	<50%	–	–
COc1ccc(CNC2C3CC4CC(C3)CC2C4)c2ccccc12 (stereo not given)	inactive	70%	70%	70%	<50%	–	–
CC1(C(=O)NC(=S)NNC(=O)c2cccnc2)CCCCC1	inactive	70%	70%	70%	<50%	–	–
CC(=O)c1ccc(N2CCN(Cc3ccccc3C(F)(F)F)CC2)cc1	–	–	–	–	–	Non-toxic	–
CCn1c2ccccc2c2cc(CNC3CCCC3)ccc21	inactive	70%	70%	70%	<50%	–	–
CCN1CCN(c2ccc(C(C)=O)cc2F)CC1	–	–	–	–	–	Non-toxic	–
